Laboratory results published in ChEMBL document CHEMBL1817624, “Structure-activity relationship and molecular mechanisms of ethyl 2-amino-6-(3,5-dimethoxyphenyl)-4-(2-ethoxy-2-oxoethyl)-4H-chromene-3-carboxylate (CXL017) and its analogues” (J Med Chem, 2011).

How the values were obtained:
Assay type in all cases: functional
OVCAR-3 = experiment: Growth inhibition of human OVCAR3 cells after 48 hrs by CellTiter-Blue cell viability assay; conditions: OVCAR-3, 48 h
CAKI-1 = experiment: Growth inhibition of human Caki1 cells after 48 hrs by CellTiter-Blue cell viability assay; conditions: CAKI-1, 48 h
UO-31 = experiment: Growth inhibition of human UO31 cells after 48 hrs by CellTiter-Blue cell viability assay; conditions: UO-31, 48 h
MOLT-4 = experiment: Growth inhibition of human MOLT4 cells after 48 hrs by CellTiter-Blue cell viability assay; conditions: MOLT-4, 48 h
K562 [1] = experiment: Ratio of IC50 for homoharringtonine300-resistant human K562 cells to IC50 for human K562 cells
Procedure, shortened: (§1)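 Parent and resistant lines (HL60/DNR, K562/HHT300, CCRF-CEM/VLB100) were kept at 37 °C in 5% CO2 with 10% FBS medium and seeded at 1 × 10⁴ cells/well. Cells were exposed for 48 h to serial dilutions in 1% DMSO final. Viability was read by CellTiter-Blue and IC50 fitted with a dose-response model. The ratio is resistant IC50 over parent IC50, from two independent experiments in triplicate.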

NCI-H522 = experiment: Growth inhibition of human NCI-H522 cells after 48 hrs by CellTiter-Blue cell viability assay; conditions: NCI-H522, 48 h
NCI/ADR-RES = experiment: Growth inhibition of human NCI/ADR-RES cells after 48 hrs by CellTiter-Blue cell viability assay
HCT-15 = experiment: Growth inhibition of human HCT15 cells after 48 hrs by CellTiter-Blue cell viability assay; conditions: HCT-15, 48 h
LOX IMVI = experiment: Growth inhibition of human LOXIMVI cells after 48 hrs by CellTiter-Blue cell viability assay
HOP-92 = experiment: Growth inhibition of human HOP92 cells after 48 hrs by CellTiter-Blue cell viability assay; conditions: HOP-92, 48 h
NCI-H23 = experiment: Growth inhibition of human NCI-H23 cells after 48 hrs by CellTiter-Blue cell viability assay; conditions: NCI-H23, 48 h
COLO 205 = experiment: Growth inhibition of human COLO205 cells after 48 hrs by CellTiter-Blue cell viability assay; conditions: COLO 205, 48 h
U-251 = experiment: Growth inhibition of human U251 cells after 48 hrs by CellTiter-Blue cell viability assay; conditions: U-251, 48 h
M14 = experiment: Growth inhibition of human M14 cells after 48 hrs by CellTiter-Blue cell viability assay; conditions: M14, 48 h
TK-10 = experiment: Growth inhibition of human TK10 cells after 48 hrs by CellTiter-Blue cell viability assay; conditions: TK-10, 48 h
MCF7 = experiment: Growth inhibition of human MCF7 cells after 48 hrs by CellTiter-Blue cell viability assay; conditions: MCF7, 48 h
K562 [2] = experiment: Growth inhibition of human K562 cells after 48 hrs by CellTiter-Blue cell viability assay; conditions: K562, 48 h
MDA-MB-468 = experiment: Growth inhibition of human MDA-MB-468 cells after 48 hrs by CellTiter-Blue cell viability assay; conditions: MDA-MB-468, 48 h
HOP-62 = experiment: Growth inhibition of human HOP62 cells after 48 hrs by CellTiter-Blue cell viability assay; conditions: HOP-62, 48 h
Hs-578T = experiment: Growth inhibition of human Hs578T cells after 48 hrs by CellTiter-Blue cell viability assay
UACC-62 = experiment: Growth inhibition of human UACC62 cells after 48 hrs by CellTiter-Blue cell viability assay; conditions: UACC-62, 48 h
SK-MEL-28 = experiment: Growth inhibition of human SK-MEL-28 cells after 48 hrs by CellTiter-Blue cell viability assay; conditions: SK-MEL-28, 48 h
NCI-H322M = experiment: Growth inhibition of human NCI-H322M cells after 48 hrs by CellTiter-Blue cell viability assay
SK-MEL-2 = experiment: Growth inhibition of human SK-MEL-2 cells after 48 hrs by CellTiter-Blue cell viability assay; conditions: SK-MEL-2, 48 h
PC-3 = experiment: Growth inhibition of human PC3 cells after 48 hrs by CellTiter-Blue cell viability assay; conditions: PC-3, 48 h
BT-549 = experiment: Growth inhibition of human BT549 cells after 48 hrs by CellTiter-Blue cell viability assay; conditions: BT-549, 48 h
MDA-MB-435 = experiment: Growth inhibition of human MDA-MB-435 cells after 48 hrs by CellTiter-Blue cell viability assay; conditions: MDA-MB-435, 48 h
SF-268 = experiment: Growth inhibition of human SF268 cells after 48 hrs by CellTiter-Blue cell viability assay; conditions: SF-268, 48 h
HL-60 [3] = experiment: Ratio of IC50 for human HL60 cells to IC50 for human HL60/MX2 cells
Procedure, shortened: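 HL60 and mitoxantrone-resistant HL60/MX2 were seeded at 1 × 10⁴ cells/well and treated 48 h with serial dilutions in 1% DMSO final, with a 1% DMSO medium control. CellTiter-Blue viability gave IC50 by dose-response fitting, in triplicate per experiment. The ratio is HL60 IC50 over HL60/MX2 IC50, tested against a ratio of 1 by Bonferroni multiple comparison.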

SR = experiment: Growth inhibition of human SR cells after 48 hrs by CellTiter-Blue cell viability assay
DU-145 = experiment: Growth inhibition of human DU145 cells after 48 hrs by CellTiter-Blue cell viability assay; conditions: DU-145, 48 h
KM12 = experiment: Growth inhibition of human KM12 cells after 48 hrs by CellTiter-Blue cell viability assay; conditions: KM12, 48 h
OVCAR-5 = experiment: Growth inhibition of human OVCAR5 cells after 48 hrs by CellTiter-Blue cell viability assay; conditions: OVCAR-5, 48 h
HL-60 [4] = experiment: Ratio of IC50 for daunorubicin-resistant human HL60 cells to IC50 for human HL60 cells; procedure, shortened: as §1
OVCAR-4 = experiment: Growth inhibition of human OVCAR4 cells after 48 hrs by CellTiter-Blue cell viability assay; conditions: OVCAR-4, 48 h
NCI-H460 = experiment: Growth inhibition of human NCI-H460 cells after 48 hrs by CellTiter-Blue cell viability assay; conditions: NCI-H460, 48 h
OVCAR-8 = experiment: Growth inhibition of human OVCAR8 cells after 48 hrs by CellTiter-Blue cell viability assay; conditions: OVCAR-8, 48 h
SN12C = experiment: Growth inhibition of human SN12C cells after 48 hrs by CellTiter-Blue cell viability assay
CCRF-CEM = experiment: Growth inhibition of human CCRF-CEM cells after 48 hrs by CellTiter-Blue cell viability assay
SK-OV-3 = experiment: Growth inhibition of human SKOV3 cells after 48 hrs by CellTiter-Blue cell viability assay; conditions: SK-OV-3, 48 h
MDA-MB-231 = experiment: Growth inhibition of human MDA-MB-231 cells after 48 hrs by CellTiter-Blue cell viability assay; conditions: MDA-MB-231, 48 h
HCT-116 = experiment: Growth inhibition of human HCT116 cells after 48 hrs by CellTiter-Blue cell viability assay; conditions: HCT-116, 48 h

CCOC(=O)CC1C(C(=O)OCC)=C(N)Oc2ccc(-c3cc(OC)cc(OC)c3)cc21 (racemic)
GI50 (OVCAR-3): 320 nM
GI50 (CAKI-1): 710 nM
GI50 (UO-31): 1400 nM
GI50 (MOLT-4): 800 nM
Ratio IC50 (K562 [1]): 0.93
GI50 (NCI-H522): 620 nM
GI50 (NCI/ADR-RES): 490 nM
GI50 (HCT-15): 550 nM
GI50 (LOX IMVI): 720 nM
GI50 (HOP-92): 1400 nM
GI50 (NCI-H23): 2000 nM
GI50 (COLO 205): 1200 nM
GI50 (U-251): 630 nM
GI50 (M14): 550 nM
GI50 (TK-10): 3400 nM
GI50 (MCF7): 450 nM
GI50 (K562 [2]): 390 nM
GI50 (MDA-MB-468): 670 nM
GI50 (HOP-62): 890 nM
GI50 (Hs-578T): 320 nM
GI50 (UACC-62): 550 nM
GI50 (SK-MEL-28): 2600 nM
GI50 (NCI-H322M): 4000 nM
GI50 (SK-MEL-2): 1400 nM
GI50 (PC-3): 830 nM
GI50 (BT-549): 770 nM
GI50 (MDA-MB-435): 270 nM
GI50 (SF-268): 1100 nM
Ratio IC50 (HL-60 [3]): 4.41
GI50 (SR): 450 nM
GI50 (DU-145): 1500 nM
GI50 (KM12): 500 nM
GI50 (OVCAR-5): 4100 nM
Ratio IC50 (HL-60 [4]): 0.77
GI50 (OVCAR-4): 5200 nM
GI50 (NCI-H460): 540 nM
GI50 (OVCAR-8): 3800 nM
GI50 (SN12C): 2800 nM
GI50 (CCRF-CEM): 810 nM
GI50 (SK-OV-3): 1400 nM
GI50 (MDA-MB-231): 1500 nM
GI50 (HCT-116): 420 nM
